According to PMC9742164 (ChemMedChem, 2022):
In brackets after ≈: the same amount, converted by molar mass.

Legend:
S. aureus ATCC 14775 = test: MIC broth microdilution; format: cell-based
MRSA ATCC 33591 = test: MIC broth microdilution; format: cell-based, methicillin-resistant Staphylococcus aureus
B. subtilis ATCC 6633 = test: MIC broth microdilution; format: cell-based
E. coli ATCC 25922 = test: MIC broth microdilution; format: cell-based
E. coli imp BAS3023 = format: cell-based; details: E. coli imp BAS3023 (imp4213 permeability mutation)
E. coli DNA gyrase [1] = molecular target: T1, E. coli DNA gyrase (Escherichia coli, UniProt P0AES6); test: Gel-based DNA gyrase supercoiling inhibition assay; format: biochemical; details: for IC50: supercoiling; for Inhibition of E. coli DNA gyrase: polyphenol screen, in words
E. coli DNA gyrase [2] = molecular target: T1, E. coli DNA gyrase; test: SDFQ-based DNA gyrase supercoiling inhibition assay; format: biochemical
[3] = molecular target: T2, E. coli DNA topoisomerase IV (Escherichia coli, UniProt P20083); test: Gel-based DNA relaxation assay by topoisomerase IV; format: biochemical; details: for IC50: IC50 against E. coli topoisomerase IV, relaxation; for Inhibition of E. coli DNA topoisomerase IV: in words
[4] = molecular target: T2, E. coli DNA topoisomerase IV; test: SDFQ-based DNA relaxation assay by topoisomerase IV; format: biochemical
[5] = molecular target: T2, E. coli DNA topoisomerase IV; test: DNA decatenation assay by topoisomerase IV; format: biochemical
E. coli DNA gyrase [6] = molecular target: T1, E. coli DNA gyrase; test: DNA gyrase ATPase linked assay; format: biochemical
Method in brief: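 Pyruvate kinase/lactate dehydrogenase-coupled NADH assay at 37°C. Buffer: 10 mM Tris-HCl pH 7.5, 0.2 mM EDTA, 1 mM MgCl2, 1 mM DTT, 2% glycerol. Mix: 50 nM gyrase or GyrB, 200 ng relaxed pAB1, 0.8 mM phosphoenolpyruvate, 1.2 U PK, 1.7 U LDH, 0.4 mM NADH. After 5 min preincubation, 2 mM ATP started the reaction, read at A340. Double-reciprocal plot with or without test compound at 500 nM; single-point at 100 μM.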

[7] = molecular target: T2, E. coli DNA topoisomerase IV; test: Topoisomerase IV ATPase linked assay; format: biochemical; details: in words; 100 μM (Figure 4e)
Method in brief: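 Topoisomerase IV ATP hydrolysis was coupled to NADH oxidation via pyruvate kinase/lactate dehydrogenase, read at 340 nm, 37°C. Buffer: 10 mM Tris-HCl pH 7.5, 0.2 mM EDTA, 1 mM MgCl2, 1 mM DTT, 2% glycerol. Mix: relaxed pAB1, 0.8 mM phosphoenolpyruvate, 0.4 mM NADH. After 5 min preincubation, 2 mM ATP was added. Test compounds at 100 μM.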

[8] = molecular target: E. coli DNA topoisomerase I (Escherichia coli, UniProt P06612); test: DNA relaxation assay by E. coli DNA topoisomerase I; format: biochemical; details: at 100 μM
[9] = molecular target: T3, human DNA topoisomerase I (Homo sapiens, UniProt P11387); test: DNA relaxation assay by human DNA topoisomerase I; format: biochemical; details: at 100 μM
T3 sequence (P11387 1-765): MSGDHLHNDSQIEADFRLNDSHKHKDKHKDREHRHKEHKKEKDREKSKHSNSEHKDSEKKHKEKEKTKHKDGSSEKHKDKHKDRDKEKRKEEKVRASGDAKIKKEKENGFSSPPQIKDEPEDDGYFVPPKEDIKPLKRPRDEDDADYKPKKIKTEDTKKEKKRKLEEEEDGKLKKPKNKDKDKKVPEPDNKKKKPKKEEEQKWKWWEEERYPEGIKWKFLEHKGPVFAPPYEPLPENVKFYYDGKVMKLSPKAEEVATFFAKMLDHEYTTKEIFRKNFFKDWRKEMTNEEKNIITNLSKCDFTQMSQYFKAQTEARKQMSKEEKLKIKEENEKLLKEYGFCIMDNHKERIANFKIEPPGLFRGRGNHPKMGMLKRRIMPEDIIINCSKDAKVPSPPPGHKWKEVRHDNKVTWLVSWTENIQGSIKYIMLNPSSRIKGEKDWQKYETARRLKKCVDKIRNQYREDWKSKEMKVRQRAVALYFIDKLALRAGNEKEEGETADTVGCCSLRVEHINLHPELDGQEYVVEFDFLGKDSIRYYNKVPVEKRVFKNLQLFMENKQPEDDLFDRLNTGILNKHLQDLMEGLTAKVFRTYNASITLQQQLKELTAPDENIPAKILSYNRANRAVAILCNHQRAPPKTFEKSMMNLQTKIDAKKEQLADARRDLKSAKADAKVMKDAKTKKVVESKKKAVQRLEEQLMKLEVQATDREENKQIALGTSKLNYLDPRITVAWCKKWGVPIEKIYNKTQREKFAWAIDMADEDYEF

[10] = molecular target: human DNA topoisomerase IIα (Homo sapiens, UniProt P11388); test: DNA relaxation assay by human DNA topoisomerase IIα; format: biochemical; details: at 100 μM
E. coli DNA gyrase [11] = molecular target: T1, E. coli DNA gyrase; test: DNA gyrase-mediated DNA cleavage assay; format: biochemical; details: up to 200 μM digallic acid
Method in brief: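 Plasmid pBR322 (250 ng) and 20 nM E. coli gyrase were incubated in gyrase buffer with test compound (0–200 μM) at 37°C for 15 min. Then 0.2% SDS and 0.1 mg/mL proteinase K were added to trap cleavage complexes, with 30 min more at 37°C. […] Products ran on 1% agarose containing 0.5 μg/mL ethidium bromide.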

[12] = IC50 against E. coli DNA gyrase, Gel-based
[13] = Staphylococcus aureus, ATCC14775
[14] = Staphylococcus aureus, ATCC33591|MRSA

T2 sequence (P20083 whole entry): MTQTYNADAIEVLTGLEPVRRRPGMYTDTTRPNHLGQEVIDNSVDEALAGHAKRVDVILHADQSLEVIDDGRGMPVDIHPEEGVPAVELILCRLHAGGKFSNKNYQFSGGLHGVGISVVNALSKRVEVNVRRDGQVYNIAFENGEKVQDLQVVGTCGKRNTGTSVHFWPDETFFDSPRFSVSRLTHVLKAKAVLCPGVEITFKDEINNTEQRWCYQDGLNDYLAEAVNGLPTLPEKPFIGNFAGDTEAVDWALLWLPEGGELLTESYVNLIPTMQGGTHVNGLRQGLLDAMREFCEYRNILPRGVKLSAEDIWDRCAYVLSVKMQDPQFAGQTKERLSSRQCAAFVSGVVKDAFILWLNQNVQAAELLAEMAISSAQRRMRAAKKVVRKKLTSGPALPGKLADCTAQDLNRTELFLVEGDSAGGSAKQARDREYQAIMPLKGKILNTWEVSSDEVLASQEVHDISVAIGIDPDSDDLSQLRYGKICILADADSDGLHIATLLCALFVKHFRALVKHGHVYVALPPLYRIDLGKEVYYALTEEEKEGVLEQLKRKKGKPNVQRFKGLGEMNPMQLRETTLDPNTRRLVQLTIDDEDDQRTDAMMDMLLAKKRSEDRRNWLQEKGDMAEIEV
T2 sequence (P0AFI2 whole entry, further chain): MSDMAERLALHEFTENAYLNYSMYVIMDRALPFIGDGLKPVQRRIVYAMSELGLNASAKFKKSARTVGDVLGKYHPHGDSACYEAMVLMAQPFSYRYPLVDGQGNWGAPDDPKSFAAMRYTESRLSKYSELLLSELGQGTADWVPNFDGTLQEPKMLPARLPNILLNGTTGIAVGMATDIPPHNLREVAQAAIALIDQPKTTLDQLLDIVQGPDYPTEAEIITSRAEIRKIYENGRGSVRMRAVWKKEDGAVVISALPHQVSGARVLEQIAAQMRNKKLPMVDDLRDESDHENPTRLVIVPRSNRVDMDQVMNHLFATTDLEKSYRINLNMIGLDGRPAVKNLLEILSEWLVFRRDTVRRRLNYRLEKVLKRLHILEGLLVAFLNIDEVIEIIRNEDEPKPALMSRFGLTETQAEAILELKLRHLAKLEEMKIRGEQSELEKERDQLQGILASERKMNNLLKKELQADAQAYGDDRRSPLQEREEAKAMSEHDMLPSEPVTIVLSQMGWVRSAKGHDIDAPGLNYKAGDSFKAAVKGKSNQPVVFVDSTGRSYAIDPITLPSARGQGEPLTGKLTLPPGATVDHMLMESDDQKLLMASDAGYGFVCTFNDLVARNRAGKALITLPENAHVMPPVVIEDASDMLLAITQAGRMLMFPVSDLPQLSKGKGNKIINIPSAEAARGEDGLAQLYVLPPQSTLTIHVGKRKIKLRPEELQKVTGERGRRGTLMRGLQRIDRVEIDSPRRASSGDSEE
E. coli DNA topoisomerase I, sequence (P06612 whole entry): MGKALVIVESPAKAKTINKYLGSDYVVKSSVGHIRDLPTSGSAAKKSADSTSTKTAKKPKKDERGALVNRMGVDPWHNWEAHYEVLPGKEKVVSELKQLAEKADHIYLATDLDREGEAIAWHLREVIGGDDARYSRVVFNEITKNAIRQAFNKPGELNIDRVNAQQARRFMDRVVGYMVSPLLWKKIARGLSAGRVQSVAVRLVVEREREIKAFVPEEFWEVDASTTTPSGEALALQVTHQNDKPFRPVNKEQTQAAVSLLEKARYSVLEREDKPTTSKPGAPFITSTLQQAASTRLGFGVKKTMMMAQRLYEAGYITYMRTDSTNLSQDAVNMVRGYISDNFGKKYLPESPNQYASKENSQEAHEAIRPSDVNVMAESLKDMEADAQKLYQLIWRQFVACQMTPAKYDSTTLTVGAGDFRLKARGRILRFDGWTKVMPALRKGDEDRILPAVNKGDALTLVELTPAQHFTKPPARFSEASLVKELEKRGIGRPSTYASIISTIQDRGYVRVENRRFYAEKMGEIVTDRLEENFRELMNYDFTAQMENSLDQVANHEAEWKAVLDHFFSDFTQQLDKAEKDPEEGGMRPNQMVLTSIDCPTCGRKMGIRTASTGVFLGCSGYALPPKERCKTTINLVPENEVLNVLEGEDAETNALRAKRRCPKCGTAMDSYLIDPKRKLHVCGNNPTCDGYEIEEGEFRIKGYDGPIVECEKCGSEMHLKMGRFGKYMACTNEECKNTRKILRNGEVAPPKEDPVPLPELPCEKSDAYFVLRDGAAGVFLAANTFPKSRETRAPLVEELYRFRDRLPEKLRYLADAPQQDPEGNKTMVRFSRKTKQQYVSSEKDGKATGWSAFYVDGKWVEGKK
human DNA topoisomerase IIα, sequence (P11388 whole entry): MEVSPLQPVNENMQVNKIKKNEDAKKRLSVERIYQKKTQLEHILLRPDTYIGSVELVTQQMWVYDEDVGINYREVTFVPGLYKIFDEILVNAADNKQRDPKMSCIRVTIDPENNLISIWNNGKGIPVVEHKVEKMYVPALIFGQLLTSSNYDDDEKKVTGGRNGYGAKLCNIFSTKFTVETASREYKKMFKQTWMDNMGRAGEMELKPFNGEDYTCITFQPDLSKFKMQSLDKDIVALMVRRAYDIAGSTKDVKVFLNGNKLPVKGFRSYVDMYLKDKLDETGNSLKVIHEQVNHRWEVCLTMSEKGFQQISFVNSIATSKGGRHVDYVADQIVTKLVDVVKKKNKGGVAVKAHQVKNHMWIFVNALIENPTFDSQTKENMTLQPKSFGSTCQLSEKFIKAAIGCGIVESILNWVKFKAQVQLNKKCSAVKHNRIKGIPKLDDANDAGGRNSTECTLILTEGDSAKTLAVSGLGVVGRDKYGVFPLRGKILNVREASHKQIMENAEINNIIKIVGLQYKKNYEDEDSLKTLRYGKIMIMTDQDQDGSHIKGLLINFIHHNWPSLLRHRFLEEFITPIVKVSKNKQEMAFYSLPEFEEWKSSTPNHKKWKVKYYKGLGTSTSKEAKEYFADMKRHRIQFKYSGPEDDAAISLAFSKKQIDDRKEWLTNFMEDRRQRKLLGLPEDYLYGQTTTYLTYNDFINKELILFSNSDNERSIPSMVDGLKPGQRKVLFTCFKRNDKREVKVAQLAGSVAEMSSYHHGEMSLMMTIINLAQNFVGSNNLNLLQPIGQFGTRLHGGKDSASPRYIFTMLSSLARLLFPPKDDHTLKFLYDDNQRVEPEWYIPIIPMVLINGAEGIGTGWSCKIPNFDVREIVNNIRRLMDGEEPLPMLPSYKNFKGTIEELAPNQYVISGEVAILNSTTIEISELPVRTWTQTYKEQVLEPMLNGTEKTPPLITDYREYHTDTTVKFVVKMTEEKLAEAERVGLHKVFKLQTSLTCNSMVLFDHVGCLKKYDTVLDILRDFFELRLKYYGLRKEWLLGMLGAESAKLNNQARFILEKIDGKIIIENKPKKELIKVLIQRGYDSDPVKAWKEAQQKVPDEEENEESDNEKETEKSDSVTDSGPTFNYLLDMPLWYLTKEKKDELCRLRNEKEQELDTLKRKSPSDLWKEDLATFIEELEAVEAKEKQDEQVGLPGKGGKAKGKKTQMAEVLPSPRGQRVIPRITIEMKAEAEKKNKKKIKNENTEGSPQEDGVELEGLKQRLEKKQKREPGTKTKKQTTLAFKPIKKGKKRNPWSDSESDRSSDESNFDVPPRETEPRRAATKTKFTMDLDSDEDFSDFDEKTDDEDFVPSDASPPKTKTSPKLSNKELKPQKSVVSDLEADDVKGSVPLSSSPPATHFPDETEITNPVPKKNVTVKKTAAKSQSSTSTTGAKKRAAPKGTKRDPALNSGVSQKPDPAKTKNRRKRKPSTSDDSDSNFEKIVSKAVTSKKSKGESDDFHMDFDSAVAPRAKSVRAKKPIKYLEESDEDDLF

Row | Molecule | IC50 (E. coli DNA gyrase [1]; [12]) | IC50 (E. coli DNA gyrase [2]) | IC50 ([3]; Gel-based) | IC50 [4] | MIC (S. aureus ATCC 14775; [13]) | MIC (MRSA ATCC 33591; [14]) | MIC (E. coli ATCC 25922; Escherichia coli, ATCC25922) | further results
1 | O=C(Oc1ccc(-c2ccccc2)cc1)c1cc(O)c(O)c(O)c1 [Biphenyl gallate, biphenyl gallate] | – | – | – | – | – | – | – | MIC (S. aureus ATCC 14775; S. aureus ATCC 14775): 50 µM (≈ 16.1 µg/mL); MIC (MRSA ATCC 33591; MRSA ATCC 33591): 50 µM (≈ 16.1 µg/mL); MIC (B. subtilis ATCC 6633): 50 to 100 µM; MIC (E. coli ATCC 25922; E. coli ATCC 25922): >200 µM; MIC (E. coli imp BAS3023): 200 µM (≈ 64.5 µg/mL)
2 | CCCCCCCCCCCCOC(=O)c1cc(O)c(O)c(O)c1 [Dodecyl gallate, dodecyl gallate] | 15 µM | 13.8 µM | 50 µM | 36.9 µM | 200 µM (≈ 67.7 µg/mL) | 200 µM (≈ 67.7 µg/mL) | > 200 µM | Inhibition of E. coli DNA topoisomerase IV [3]: strongly inhibit
3 | O=C(O)c1cc(O)c(O)c(OC(=O)c2cc(O)c(O)c(O)c2)c1 [Digallic acid, digallic acid] | 2 µM | 1.9 µM | 8 µM | 7.3 µM | 200 µM (≈ 64.4 µg/mL) | 200 µM (≈ 64.4 µg/mL) | > 200 µM | IC50 (E. coli DNA gyrase [1]; IC50 against E. coli DNA gyrase, gel (Figure 1)): ~2 µM; IC50 [3]: ~8 µM; IC50 [5]: ~4 µM; Ki (E. coli DNA gyrase [6]): 0.347 µM; Vmax of gyrase ATPase (E. coli DNA gyrase [6]; in the presence of 500 nM of digallic acid, without inhibitor 16.3 ± 2.5 nM/s): 17.8 ± 5.0 nM/s; Inhibition of ATPase activities of E. coli DNA gyrase (E. coli DNA gyrase [6]; in words, 100 μM (Figure 3d)): greatly inhibit; Inhibition of ATPase activities of bacterial DNA topoisomerase IV [7]: inhibit; Inhibition of E. coli DNA topoisomerase I [8]: do not inhibit; Inhibition of human DNA topoisomerase I [9]: do not inhibit; Inhibition of human DNA topoisomerase IIα [10]: do not inhibit; Gyrase poisoning (gyrase-mediated DNA cleavage) (E. coli DNA gyrase [11]): not bacterial DNA gyrase poisons
4 | O=c1oc2c(O)c(O)cc3c(=O)oc4c(O)c(O)cc1c4c23 [ellagic acid, reference compound] | – | – | – | – | – | – | – | Inhibition of E. coli DNA gyrase (E. coli DNA gyrase [1]): strongly inhibit
5 | O=C(O[C@@H]1Cc2c(O)cc(O)cc2O[C@@H]1c1cc(O)c(O)c(O)c1)c1cc(O)c(O)c(O)c1 [EGCG, epigallocatechin gallate, reference compound] | – | – | – | – | – | – | – | Inhibition of E. coli DNA gyrase (E. coli DNA gyrase [1]): strongly inhibit
6 | CO[C@@H]1[C@@H](OC(N)=O)[C@@H](O)[C@H](Oc2ccc3c(O)c(NC(=O)c4ccc(O)c(CC=C(C)C)c4)c(=O)oc3c2C)OC1(C)C [Novobiocin, novobiocin, reference compound] | – | – | – | – | < 6.25 µM | < 6.25 µM | 158 µM (≈ 96.5 µg/mL) | –
7 | O=C(Oc1ccccc1)c1cc(O)c(O)c(O)c1 [Phenyl gallate, phenyl gallate] | – | – | – | – | – | – | – | IC50 (E. coli DNA gyrase [1]; read-out: IC50 against E. coli DNA gyrase, Gel-based, gel-based): > 100 µM; IC50 (E. coli DNA gyrase [2]; read-out: IC50 against E. coli DNA gyrase, SDFQ, supercoiling, SDFQ): > 100 µM; IC50 ([4]; read-out: IC50 against E. coli topoisomerase IV, SDFQ, relaxation, SDFQ): > 100 µM; MIC (S. aureus ATCC 14775; S. aureus ATCC 14775): 200 µM (≈ 49.2 µg/mL); MIC (MRSA ATCC 33591; MRSA ATCC 33591): 200 µM (≈ 49.2 µg/mL); MIC (B. subtilis ATCC 6633): >200 µM; MIC (E. coli ATCC 25922; E. coli ATCC 25922): >200 µM; MIC (E. coli imp BAS3023): >200 µM
8 | O=C(/C=C/c1ccc(O)c(O)c1)O[C@@H]1CC(O)(C(=O)O)C[C@@H](OC(=O)/C=C/c2ccc(O)c(O)c2)C1O (stereo partly drawn) [3,5-dicaffeoylquinic acid, reference compound] | – | – | – | – | – | – | – | Inhibition of E. coli DNA gyrase (E. coli DNA gyrase [1]): strongly inhibit
9 | O=C(O)c1cc(O)c(O)c(O)c1 [Gallic acid, gallic acid] | > 500 µM | – | > 500 µM | – | – | – | – | –
10 | CCCCOC(=O)c1cc(O)c(O)c(O)c1 [Butyl gallate, butyl gallate] | > 100 µM | > 100 µM | > 100 µM | > 100 µM | > 200 µM | > 200 µM | > 200 µM | –
11 | CCCCCCCCOC(=O)c1cc(O)c(O)c(O)c1 [Octyl gallate, octyl gallate] | 50 µM | 26 µM | 50 µM | 41.2 µM | 200 µM (≈ 56.5 µg/mL) | 100 µM (≈ 28.2 µg/mL) | > 200 µM | Inhibition of E. coli DNA topoisomerase IV [3]: strongly inhibit
12 | tannic acid | – | – | – | – | – | – | – | IC50 (E. coli DNA gyrase [1]; read-out: IC50 against E. coli DNA gyrase, gel (Figure 1)): 1 µM
